# FN deposition inh – fibronectin deposition inhibition; AH1F fibroblasts, Alexa488-fibronectin deposition fluorescence, overnight; inhibition, % at 12.6 µM; actives 0.086% (n = 350,000); AID 743247;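 active = mean inhibition across replicates of 30% or more, regardless of how many single replicates reach that level; inconclusive = mean under 30% yet at least half of replicates reach 30%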;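 also: positive control wells lacked labelled fibronectin entirely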
#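 Material – AH1F fibroblast monolayer, labelled fibronectin deposition · Reagent – labelled fibronectin 24 nM · Timing – 1 h adhesion, overnight exposure · Measured by – fluorescence at 485 nm excitation, 525 nm emission · Read-out – inhibition of fibronectin deposition signal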
# EWS-Fli block – inhibitors of EWS/Fli oncoprotein transcriptional activity; actives 0.67% (n = 350,000); A673 NR0B1-luciferase reporter, viability-normalised; inhibition, % at 12.6 µM;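 active = mean inhibition of at least 50% after viability correction, with every replicate also passing that limit; inconclusive = mean reaches 50% but only one of two replicates passes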;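 also: firefly luciferase signal divided by Alamar Blue viability fluorescence both relative to DMSO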
# Env fusion inh – blocks HIV Env-driven cell-cell fusion; HeLa-JRFL Env/CEM21 cell fusion, luciferase; inhibition, % at 12.3 µM; actives 1.1% (n = 360,000); AID 651610;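 active = mean replicate inhibition score of at least 50 and every replicate individually at or above 50; inconclusive = only one of the two criteria met; inactive = mean below 50 and not all replicates reaching 50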;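 also: 0% = plate neutral controls and 100% = maraviroc near 300 nM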
# PAX8 reporter – lowers PAX8-driven luciferase in RMG-I cells; actives 1.2% (n = 360,000); RMG-I TPO-luciferase reporter, SteadyGlo, 24 h; inhibition, % at 12.6 µM; AID 652154;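 active = mean replicate inhibition at least 60% with every replicate also reaching 60%; inconclusive = only one of the two criteria is met; inactive = mean below 60% and not all replicates reaching 60%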;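 also: luciferase light reporting Pax8 driven TPO promoter activity; plate controls were median of neutral control wells for no effect and mitoxantrone controls for full effect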
# N-glyco inh – N-linked glycosylation inhibition; actives 0.23% (n = 360,000); AID 588692; D54 ERlucT glycosylation luciferase reporter, 24 h; percent of 100 nM tunicamycin response; reporter increase, % at 12.5 µM;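 active = mean luciferase reporter signal, scaled so untreated is 0 and the glycosylation-blocking control 100, at or above a set limit in every replicate; inconclusive = mean reaches the limit but not every replicate does; inactive = mean below the limit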;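 also: luciferase carries N-glycosylation sites so blocking glycosylation raises the light; 0% = median of neutral control wells and 100% = median of 100 nM tunicamycin wells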
# AF4-AF9 inh – inhibitors of human MLL-AF4/AF9 interaction. P42568. AlphaScreen, biotin-AF4 peptide binding to FLAG-AF9. inhibition, % at 10 µM. actives 0.47% (n = 350,000);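 active = every replicate reaching a set inhibition limit, whatever the replicate mean, cut at about 25% in these data; inconclusive = mean inhibition reaches that limit but some replicates miss it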;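 also: 0% = plate neutral control median and 100% = total signal loss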
# Target sequence (P42568 whole entry, looked up): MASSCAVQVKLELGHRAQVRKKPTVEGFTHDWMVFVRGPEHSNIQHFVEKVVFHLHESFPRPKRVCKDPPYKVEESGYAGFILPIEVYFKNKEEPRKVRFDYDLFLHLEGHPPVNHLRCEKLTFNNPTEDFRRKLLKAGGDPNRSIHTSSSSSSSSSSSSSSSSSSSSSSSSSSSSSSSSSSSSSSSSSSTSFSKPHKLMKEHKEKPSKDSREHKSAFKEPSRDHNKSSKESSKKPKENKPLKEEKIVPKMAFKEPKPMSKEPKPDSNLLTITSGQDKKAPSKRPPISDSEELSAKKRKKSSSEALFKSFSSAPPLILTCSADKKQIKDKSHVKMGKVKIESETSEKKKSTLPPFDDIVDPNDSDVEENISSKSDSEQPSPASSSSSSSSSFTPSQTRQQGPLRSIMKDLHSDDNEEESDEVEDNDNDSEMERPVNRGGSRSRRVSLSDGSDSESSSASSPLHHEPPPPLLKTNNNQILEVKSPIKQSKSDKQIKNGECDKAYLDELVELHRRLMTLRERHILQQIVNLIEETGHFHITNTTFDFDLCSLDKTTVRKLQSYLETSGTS
# * = called active by the depositor; ? = inconclusive; . = not tested or not shown; ! = a repeat was not active; [ ] = dose if it differs, or a comment. Hits are enriched below; roughly 2.5% of the tested compounds scored in any of these assays.
SMILES,FN deposition inh,EWS-Fli block,Env fusion inh,PAX8 reporter,N-glyco inh,AF4-AF9 inh
COC(=O)[C@H]1[C@H](CO)[C@H]2Cn3c(ccc(/C=C/c4ccccc4)c3=O)[C@@H]1N2C(=O)C1CC1,.,22,.,.,.,-9
O=C(O)[C@@H]1[C@@H](CO)[C@@H]2Cn3c(ccc(-c4ccccc4)c3=O)[C@H]1N2S(=O)(=O)c1ccccc1F,.,-7,.,-2,.,-1
N#Cc1cn(C2OC(CO)C(O)C2O)c2ncnc(N)c12 (stereo unspecified),7,-7,85*,96*,-12,-2
C=C1C(=O)OC2CC(C)C3C=CC(=O)C3(C)C(O)C12 (stereo unspecified),.,.,.,.,-18,.
O=C(O)[C@H]1[C@H](CO)[C@H]2Cn3c(ccc(C4=CCCC4)c3=O)[C@@H]1N2C(=O)Cc1ccccn1,.,3,.,.,.,-6
COC(=O)C1=C(c2ccc(-c3ccccc3)c(F)c2)C[C@@H]2CC[C@H]1N2C(=O)NCCOc1ccccc1,-5,0,-19,26,-6,-9
CCCCCn1c(=O)c(C(=O)Nc2ccccc2S(N)(=O)=O)c(O)c2ccccc21,23,16,48,83*,-7,-1
C=CCN1C(=O)NC(=O)/C(=C/C=C/c2ccccc2)C1=O,11,31,-220,45,1,-4
CC1CCC(C(C)C)C(OC(=O)Cn2c(COc3ccccc3)[n+](C)c3ccccc32)C1 (stereo unspecified),2,20,78*,91*,10,25*
O=C1C(=O)c2ccccc2-c2ccccc21,56*,82*,91*,?,-23,3
Nc1ncnc2c1ncn2[C@@H]1O[C@H](COP(=O)(O)CP(=O)(O)O)[C@@H](O)[C@H]1O,-13,9,7,-17,-1,0
COC(=O)[C@H]1[C@H](CO)[C@H]2Cn3c(ccc(-c4ccccc4)c3=O)[C@@H]1N2CC1CC1,.,-3,.,.,.,0
Cc1ccc(C[n+]2c(-c3ccc(C)cc3)cc(-c3ccc(C)cc3)cc2-c2ccc(C)cc2)cc1,.,.,.,.,-1,.
NC(=O)c1cn(C2OC(CO)C(O)C2O)c2ncnc(N)c12 (stereo unspecified),53*,55*!,89*,96*,-19,-2
O=C(Cc1ccccc1)N1CC2(C1)[C@H](c1ccccc1)[C@@H](CO)N2Cc1cccc(F)c1,.,3,.,45,.,2
COC(=O)[C@@H]1[C@@H](CO)[C@@H]2Cn3c(ccc(-c4cccc(OC)c4)c3=O)[C@H]1N2C(=O)c1cnccn1,.,3,.,-6,.,0
O=c1[nH]c(=O)n(Cc2ccco2)c(O)c1C=NC1CCN(Cc2ccccc2)CC1,2,10,-3,-1,1,48*
COc1cc2c(ccc3c4cc(OC)c(OC)cc4c[n+](C)c23)cc1O,-15,32,5,75*,1,-3
COc1cc(/C=C/[N+](=O)[O-])ccc1OC(=O)c1cccnc1,-7,56*,-9,15,13,-5
Cc1[nH]c2ccc(O)cc2c1CCN,-6,-7,16,23,0,32*
COc1ccc(/C=N\N=C(N)N)cc1,.,5,-1,-14,1,-2
O=C(Cc1ccccn1)N1CCCCN2[C@H](CO)[C@H](c3ccc(C#Cc4ccccc4)cc3)[C@H]2C1,.,4,.,4,.,-5
COC(=O)[C@H]1[C@H](CO)[C@H]2Cn3c(ccc(C4=CCCC4)c3=O)[C@@H]1N2C(=O)C1CCCCC1,.,1,-6[16.7 µM],-11,.,.
CC=Cc1ccc2n(c1=O)C[C@@H]1[C@@H](CO)[C@H](C(=O)O)[C@H]2N1S(=O)(=O)c1ccccc1C (mixture of isomers),.,-3,.,-6,.,0
C[n+]1c2ccccc2nc2ccc(NCCO)cc21,-5,-92,57*,-38,4,6
CN1C(=O)NC(=O)/C(=C\C=C\c2ccccc2[N+](=O)[O-])C1=O,-11,67*,-154,10,.,-2
NC(Cc1ccc(F)cc1)c1csc(Nc2ncccn2)n1 (stereo unspecified),0,-9,-3,74*,-14,0
Oc1ccccc1-[n+]1c(-c2ccccc2)cc(-c2ccccc2)cc1-c1ccccc1,-5,21,-33,78*,2,23
